Measurements from ChEMBL document CHEMBL4177764 (J Med Chem, 2018).
Active and inactive are the calls of the source. The calls are words filed in the database; no cut-off is given here.

Experiments:
[1] = molecular target: T1, Aurora kinase A (Homo sapiens) (UniProt O14965); experiment: Induction of aurora A degradation in human CHLA20 cells at 100 nM after 16 hrs in presence of proteasome inhibitor carfilzomib and ABCB1 inhibitor tariquidar by immunoblot method; assay type: cell-based
T1 sequence (whole entry): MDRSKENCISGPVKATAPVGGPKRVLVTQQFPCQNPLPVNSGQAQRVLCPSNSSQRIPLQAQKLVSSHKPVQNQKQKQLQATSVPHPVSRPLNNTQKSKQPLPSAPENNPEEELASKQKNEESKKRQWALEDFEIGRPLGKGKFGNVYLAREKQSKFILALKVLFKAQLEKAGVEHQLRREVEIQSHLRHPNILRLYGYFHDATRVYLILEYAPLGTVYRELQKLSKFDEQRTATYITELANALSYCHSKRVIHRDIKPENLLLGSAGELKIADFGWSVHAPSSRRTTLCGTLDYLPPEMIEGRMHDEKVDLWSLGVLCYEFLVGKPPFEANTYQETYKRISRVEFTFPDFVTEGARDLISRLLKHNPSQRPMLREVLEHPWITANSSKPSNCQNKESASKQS
In short: (§1)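 Cells were pre-treated for 2 h with DMSO, carfilzomib, MLN4924 or pomalidomide, then treated with compound for 16 h, with immunoblot read-out. CHLA20 cells also received 125 nM tariquidar throughout.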

[2] = molecular target: T2, ALK tyrosine kinase receptor (Homo sapiens, UniProt Q9UM73); experiment: Induction of ALK degradation in human NCI-H3122 cells at 250 nM after 16 hrs in presence of ALK inhibitor LDK378 by immunoblot method; assay type: cell-based
Target sequence in this assay (Q9UM73 19-1620 limits assumed): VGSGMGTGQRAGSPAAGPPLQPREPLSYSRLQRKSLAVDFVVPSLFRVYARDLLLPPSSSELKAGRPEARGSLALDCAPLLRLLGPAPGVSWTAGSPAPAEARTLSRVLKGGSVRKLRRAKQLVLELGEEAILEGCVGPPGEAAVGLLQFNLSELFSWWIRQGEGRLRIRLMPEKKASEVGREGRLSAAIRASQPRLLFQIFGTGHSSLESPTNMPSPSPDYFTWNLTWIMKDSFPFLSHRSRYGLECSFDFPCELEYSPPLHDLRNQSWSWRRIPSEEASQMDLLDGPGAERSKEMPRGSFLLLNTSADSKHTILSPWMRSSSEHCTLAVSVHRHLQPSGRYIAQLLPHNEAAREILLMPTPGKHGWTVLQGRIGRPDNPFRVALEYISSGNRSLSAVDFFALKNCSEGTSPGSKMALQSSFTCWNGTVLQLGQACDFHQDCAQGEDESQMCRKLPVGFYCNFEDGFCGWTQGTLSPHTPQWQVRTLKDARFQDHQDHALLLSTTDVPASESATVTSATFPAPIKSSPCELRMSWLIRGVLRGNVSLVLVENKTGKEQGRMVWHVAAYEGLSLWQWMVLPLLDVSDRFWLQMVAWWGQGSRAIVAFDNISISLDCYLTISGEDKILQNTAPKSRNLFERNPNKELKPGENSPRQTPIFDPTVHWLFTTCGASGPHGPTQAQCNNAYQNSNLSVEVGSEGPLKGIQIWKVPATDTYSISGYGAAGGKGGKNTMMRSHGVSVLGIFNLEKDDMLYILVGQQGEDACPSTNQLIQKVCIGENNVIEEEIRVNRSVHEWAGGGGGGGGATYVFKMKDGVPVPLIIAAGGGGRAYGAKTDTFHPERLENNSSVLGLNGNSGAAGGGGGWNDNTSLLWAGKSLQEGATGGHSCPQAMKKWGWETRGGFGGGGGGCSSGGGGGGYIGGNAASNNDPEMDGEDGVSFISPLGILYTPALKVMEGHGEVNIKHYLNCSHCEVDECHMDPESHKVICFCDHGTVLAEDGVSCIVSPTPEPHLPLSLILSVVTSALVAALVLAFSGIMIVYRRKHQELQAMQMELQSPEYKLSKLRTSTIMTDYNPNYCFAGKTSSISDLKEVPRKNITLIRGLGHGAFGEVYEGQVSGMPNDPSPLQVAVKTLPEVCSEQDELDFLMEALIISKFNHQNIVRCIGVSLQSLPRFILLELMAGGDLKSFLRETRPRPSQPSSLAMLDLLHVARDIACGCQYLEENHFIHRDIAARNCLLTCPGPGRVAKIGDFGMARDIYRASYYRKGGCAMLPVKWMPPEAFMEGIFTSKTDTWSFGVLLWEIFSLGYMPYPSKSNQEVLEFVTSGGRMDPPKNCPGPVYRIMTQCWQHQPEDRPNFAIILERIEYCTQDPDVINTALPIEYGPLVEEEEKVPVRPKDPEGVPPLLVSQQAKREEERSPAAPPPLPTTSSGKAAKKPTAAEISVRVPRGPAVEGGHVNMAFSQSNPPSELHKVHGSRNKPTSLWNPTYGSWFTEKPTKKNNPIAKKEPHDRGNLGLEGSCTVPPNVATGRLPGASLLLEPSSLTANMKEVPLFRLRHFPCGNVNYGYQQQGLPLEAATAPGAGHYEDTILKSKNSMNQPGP

[3] = molecular target: Tyrosine-protein kinase Fer (Homo sapiens) (UniProt P16591); experiment: Induction of FER degradation in human NCI-H3122 cells at 0.01 to 1 uM after 16 hrs by immunoblot method; assay type: cell-based
[4] = molecular target: T1, Aurora kinase A (Homo sapiens); experiment: Induction of aurora A degradation in human Kelly cells at 100 nM measured over 2 to 16 hrs by immunoblot method; assay type: cell-based
In short: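 Kelly cells were given 100 nM compound for varying times, and lysates were immunoblotted for Aurora A.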

[5] = molecular target: T2, ALK tyrosine kinase receptor; experiment: Induction of ALK degradation in human Kelly cells at 100 nM after 4 hrs by immunoblot method; assay type: cell-based
In short: (§2)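 Kelly cells were treated with 100 nM compound for varying times and lysed at each time point. ALK levels were read by immunoblot.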
Target sequence in this assay (Q9UM73 19-1620 limits assumed): as above

[6] = molecular target: Ribosomal protein S6 kinase alpha-1 (Homo sapiens) (UniProt Q15418); experiment: Induction of RPS6KA1 degradation in human NCI-H3122 cells at 0.01 to 1 uM after 16 hrs by immunoblot method; assay type: cell-based
[7] = molecular target: T1, Aurora kinase A (Homo sapiens); experiment: Induction of aurora A degradation in human Kelly cells at 100 nM after 16 hrs in presence of proteasome inhibitor carfilzomib by immunoblot method; assay type: cell-based; in short: as §1
[8] = molecular target: Ribosomal protein S6 kinase alpha-1 (Homo sapiens) (UniProt Q15418); experiment: Induction of RPS6KA1 degradation in human Kelly cells at 10 to 160 nM after 16 hrs by immunoblot method; assay type: cell-based
[9] = molecular target: T1, Aurora kinase A (Homo sapiens); experiment: Induction of aurora A degradation in human CHLA20 cells at 100 nM after 16 hrs in presence of pomalidomide and ABCB1 inhibitor tariquidar by immunoblot method; assay type: cell-based; in short: as §1
[10] = molecular target: T2, ALK tyrosine kinase receptor; experiment: Induction of ALK degradation in human Kelly cells at 100 nM after 16 hrs in presence of pomalidomide by immunoblot method; assay type: cell-based
In short: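 Kelly cells were pre-treated for 2 h with DMSO, carfilzomib, MLN4924, pomalidomide, TAE684 or LDK378. Degrader treatment followed for 16 h, and ALK was read by immunoblot.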
Target sequence in this assay (Q9UM73 19-1620 limits assumed): as above

[11] = molecular target: T1, Aurora kinase A (Homo sapiens); experiment: Induction of aurora A degradation in human NCI-H3122 cells at 250 nM measured over 2 to 16 hrs by immunoblot method; assay type: cell-based
[12] = molecular target: Tyrosine-protein kinase Fer (Homo sapiens) (UniProt P16591); experiment: Induction of FER degradation in human Kelly cells at 100 nM measured over 2 to 16 hrs by immunoblot method; assay type: cell-based
[13] = molecular target: T2, ALK tyrosine kinase receptor; experiment: Induction of ALK degradation in human KARPAS299 cells at 250 nM after 16 hrs in presence of […] inhibitor MLN4924 by immunoblot method; assay type: cell-based
Target sequence in this assay (Q9UM73 19-1620 limits assumed): as above

[14] = molecular target: T2, ALK tyrosine kinase receptor; experiment: Induction of ALK degradation in human KARPAS299 cells at 250 nM after 16 hrs in presence of ALK inhibitor TAE684 by immunoblot method; assay type: cell-based
Target sequence in this assay (Q9UM73 19-1620 limits assumed): as above

Homo sapiens = species: Homo sapiens; experiment: Antiproliferative activity against human CHLA20 cells after 72 hrs by CellTiter-Glo luminescent cell viability assay; assay type: functional, cell-based
[15] = molecular target: T2, ALK tyrosine kinase receptor; experiment: Induction of ALK degradation in human CHLA20 cells at 100 nM after 4 hrs in presence of ABCB1 inhibitor tariquidar by immunoblot method; assay type: cell-based
In short: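 CHLA20 cells were co-treated with 125 nM tariquidar, then treated with 100 nM compound over a time course. ALK was read by immunoblot.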
Target sequence in this assay (Q9UM73 19-1620 limits assumed): as above

[16] = molecular target: T2, ALK tyrosine kinase receptor; experiment: Induction of ALK degradation in human Kelly cells at 100 nM after 8 hrs by immunoblot method; assay type: cell-based; in short: as §2
[17] = molecular target: Tyrosine-protein kinase Fer (Homo sapiens) (UniProt P16591); experiment: Induction of FER degradation in human NCI-H3122 cells at 250 nM measured over 2 to 16 hrs by immunoblot method; assay type: cell-based
[18] = molecular target: Focal adhesion kinase 1 (Homo sapiens) (UniProt Q05397); experiment: Induction of PTK2 degradation in human NCI-H3122 cells at 0.01 to 1 uM after 16 hrs by immunoblot method; assay type: cell-based
[19] = molecular target: Ribosomal protein S6 kinase alpha-1 (Homo sapiens) (UniProt Q15418); experiment: Induction of RPS6KA1 degradation in human NCI-H3122 cells at 250 nM measured over 2 to 16 hrs by immunoblot method; assay type: cell-based
[20] = molecular target: T2, ALK tyrosine kinase receptor; experiment: Induction of ALK degradation in human KARPAS299 cells at 250 nM after 16 hrs in presence of pomalidomide by immunoblot method; assay type: cell-based
[21] = molecular target: T1, Aurora kinase A (Homo sapiens); experiment: Induction of aurora A degradation in human KARPAS299 cells at 250 nM after 16 hrs in presence of […] inhibitor MLN4924 by immunoblot method; assay type: cell-based
[22] = molecular target: T2, ALK tyrosine kinase receptor; experiment: Induction of ALK degradation in human Kelly cells after 16 hrs by immunoblot method; assay type: cell-based
In short: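 Kelly neuroblastoma cells (ABCB1-low) were given a 16 hr dose titration. ALK and Aurora A were then read by western blot. DC50 was determined from two independent experiments.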

[23] = molecular target: T2, ALK tyrosine kinase receptor; experiment: Induction of ALK degradation in human CHLA20 cells at 100 nM after 16 hrs in presence of ALK inhibitor LDK378 and ABCB1 inhibitor tariquidar by immunoblot method; assay type: cell-based
In short: (§3)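 CHLA20 cells were kept with 125 nM tariquidar and pre-treated for 2 h with DMSO, carfilzomib, MLN4924, pomalidomide, TAE684 or LDK378. A 16 h degrader treatment followed, with immunoblot readout of ALK.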

[24] = molecular target: Ribosomal protein S6 kinase alpha-1 (Homo sapiens) (UniProt Q15418); experiment: Induction of RPS6KA1 degradation in human KARPAS299 cells at 0.01 to 1 uM after 16 hrs by immunoblot method; assay type: cell-based
[25] = molecular target: T2, ALK tyrosine kinase receptor; experiment: Induction of ALK degradation in human NCI-H3122 cells at 250 nM after 16 hrs in presence of […] inhibitor MLN4924 by immunoblot method; assay type: cell-based
[26] = molecular target: T1, Aurora kinase A (Homo sapiens); experiment: Induction of aurora A degradation in human Kelly cells at 100 nM after 16 hrs in presence of pomalidomide by immunoblot method; assay type: cell-based; in short: as §1
[27] = molecular target: T2, ALK tyrosine kinase receptor; experiment: Induction of ALK degradation in human NCI-H3122 cells at 250 nM after 4 hrs by immunoblot method; assay type: cell-based
[28] = molecular target: T2, ALK tyrosine kinase receptor; experiment: Induction of ALK degradation in human CHLA20 cells at 100 nM after 16 hrs in presence of ALK inhibitor TAE684 and ABCB1 inhibitor tariquidar by immunoblot method; assay type: cell-based; in short: as §3

Sequence of Tyrosine-protein kinase Fer (Homo sapiens) (P16591 whole entry, looked up): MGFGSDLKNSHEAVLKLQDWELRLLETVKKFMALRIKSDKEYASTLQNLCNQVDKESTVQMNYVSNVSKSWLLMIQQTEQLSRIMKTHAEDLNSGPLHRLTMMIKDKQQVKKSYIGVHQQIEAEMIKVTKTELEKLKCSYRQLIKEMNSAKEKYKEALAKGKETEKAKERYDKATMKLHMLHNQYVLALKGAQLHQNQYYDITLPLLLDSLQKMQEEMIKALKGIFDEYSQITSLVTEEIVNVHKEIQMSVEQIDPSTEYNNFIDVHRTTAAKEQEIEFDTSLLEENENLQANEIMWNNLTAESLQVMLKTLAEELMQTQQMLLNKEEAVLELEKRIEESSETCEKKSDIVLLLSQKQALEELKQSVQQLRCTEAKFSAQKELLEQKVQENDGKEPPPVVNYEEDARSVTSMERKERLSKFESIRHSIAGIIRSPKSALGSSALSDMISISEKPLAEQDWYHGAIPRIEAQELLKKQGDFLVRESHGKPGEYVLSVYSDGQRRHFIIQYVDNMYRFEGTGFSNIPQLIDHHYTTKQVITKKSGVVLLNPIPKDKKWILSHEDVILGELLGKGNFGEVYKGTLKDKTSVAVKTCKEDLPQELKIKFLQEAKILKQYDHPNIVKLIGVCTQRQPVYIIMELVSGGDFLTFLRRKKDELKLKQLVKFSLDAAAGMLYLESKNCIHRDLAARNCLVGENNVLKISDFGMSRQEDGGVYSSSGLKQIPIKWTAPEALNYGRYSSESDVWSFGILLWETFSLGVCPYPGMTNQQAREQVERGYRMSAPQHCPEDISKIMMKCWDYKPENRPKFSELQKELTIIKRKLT
Sequence of Ribosomal protein S6 kinase alpha-1 (Homo sapiens) (Q15418 whole entry): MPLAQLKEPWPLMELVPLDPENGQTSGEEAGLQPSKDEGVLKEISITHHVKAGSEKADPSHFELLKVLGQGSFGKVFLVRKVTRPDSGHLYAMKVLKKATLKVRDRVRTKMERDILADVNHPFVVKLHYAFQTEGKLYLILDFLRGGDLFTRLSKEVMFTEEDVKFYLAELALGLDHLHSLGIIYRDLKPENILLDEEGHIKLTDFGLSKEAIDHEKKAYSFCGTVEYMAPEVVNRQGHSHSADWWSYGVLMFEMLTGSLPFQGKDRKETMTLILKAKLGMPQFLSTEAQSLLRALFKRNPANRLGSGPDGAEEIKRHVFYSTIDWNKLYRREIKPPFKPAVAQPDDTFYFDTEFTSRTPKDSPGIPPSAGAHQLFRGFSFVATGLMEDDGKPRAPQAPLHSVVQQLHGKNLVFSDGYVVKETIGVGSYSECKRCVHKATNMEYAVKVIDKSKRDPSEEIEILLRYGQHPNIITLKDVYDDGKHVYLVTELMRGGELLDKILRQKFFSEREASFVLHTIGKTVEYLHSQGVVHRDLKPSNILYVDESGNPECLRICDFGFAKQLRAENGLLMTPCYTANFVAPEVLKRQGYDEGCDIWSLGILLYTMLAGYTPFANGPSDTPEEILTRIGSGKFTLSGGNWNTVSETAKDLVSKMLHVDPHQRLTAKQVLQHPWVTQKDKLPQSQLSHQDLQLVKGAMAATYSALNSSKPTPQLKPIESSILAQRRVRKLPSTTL
Sequence of Focal adhesion kinase 1 (Homo sapiens) (Q05397 2-1052 limits assumed): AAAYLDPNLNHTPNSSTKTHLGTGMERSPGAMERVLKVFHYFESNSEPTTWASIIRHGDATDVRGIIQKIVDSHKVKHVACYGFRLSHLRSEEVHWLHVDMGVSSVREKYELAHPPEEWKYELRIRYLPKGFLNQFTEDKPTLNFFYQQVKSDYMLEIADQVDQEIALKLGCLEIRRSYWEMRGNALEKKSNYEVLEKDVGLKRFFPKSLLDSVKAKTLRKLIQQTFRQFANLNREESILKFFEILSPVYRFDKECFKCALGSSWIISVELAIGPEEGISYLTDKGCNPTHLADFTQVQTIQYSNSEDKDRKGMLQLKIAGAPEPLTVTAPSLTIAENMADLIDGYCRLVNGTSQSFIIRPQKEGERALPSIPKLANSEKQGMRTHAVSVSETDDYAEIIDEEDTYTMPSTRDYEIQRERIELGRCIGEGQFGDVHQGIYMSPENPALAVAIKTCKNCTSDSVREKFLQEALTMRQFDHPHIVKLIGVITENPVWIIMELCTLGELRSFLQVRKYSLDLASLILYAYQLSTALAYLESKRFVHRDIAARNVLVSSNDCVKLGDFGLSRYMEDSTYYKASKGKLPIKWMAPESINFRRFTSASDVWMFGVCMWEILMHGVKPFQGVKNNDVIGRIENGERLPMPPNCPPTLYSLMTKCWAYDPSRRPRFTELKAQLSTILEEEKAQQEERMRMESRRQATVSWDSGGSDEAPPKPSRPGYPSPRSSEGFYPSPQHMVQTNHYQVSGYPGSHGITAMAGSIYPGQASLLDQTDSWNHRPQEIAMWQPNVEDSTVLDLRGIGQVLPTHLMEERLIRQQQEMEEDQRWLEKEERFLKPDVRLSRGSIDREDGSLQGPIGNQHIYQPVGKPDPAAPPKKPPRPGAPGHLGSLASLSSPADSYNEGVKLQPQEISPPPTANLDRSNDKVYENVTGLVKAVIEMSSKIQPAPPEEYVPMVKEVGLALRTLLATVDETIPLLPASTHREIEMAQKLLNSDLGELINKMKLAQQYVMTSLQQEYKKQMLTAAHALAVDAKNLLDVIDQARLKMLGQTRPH

`COc1cc(N2CCN(CCOCCOCCNC(=O)CNc3cccc4c3C(=O)N(C3CCC(=O)NC3=O)C4=O)CC2)ccc1Nc1ncc(Cl)c(Nc2ccccc2S(=O)(=O)C(C)C)n1` (stereo not drawn) was tested. Which Activity [1] did it give?
Its Activity is “inactive”.

And the Activity [2]?
Its Activity is “Active”.

And the Activity [3]?
Its Activity is “Active”.

What about the Activity [4] of the same compound?
The Activity was “Active”.

And the Activity [5]?
Its Activity is “inactive”.

What about the Activity [6] of the same compound?
Its Activity is “Active”.

And the Activity [7]?
Its Activity is “inactive”.

What about the Activity [8] of the same compound?
The Activity was “Active”.

What about the Activity [9] of the same compound?
Its Activity is “inactive”.

And the Activity [10]?
Its Activity is “inactive”.

And the Activity [11]?
The Activity was “Active”.

What about the Activity [12] of the same compound?
Its Activity is “Active”.

And the Activity [13]?
The Activity was “inactive”.

And the Activity [14]?
Its Activity is “inactive”.

What about the Activity (Homo sapiens) of the same compound?
Its Activity is “inactive”.

And the Activity [15]?
The Activity was “Active”.

And the Activity [16]?
Its Activity is “Active”.

And the Activity [17]?
The Activity was “Active”.

And the Activity [18]?
Its Activity is “Active”.

And the Activity [19]?
The Activity was “Active”.

And the Activity [20]?
Its Activity is “inactive”.

And the Activity [21]?
Its Activity is “inactive”.

What about the DC50 [22] of the same compound?
The DC50 was 50 nM.

What about the Activity [23] of the same compound?
Its Activity is “inactive”.

What about the Activity [24] of the same compound?
Its Activity is “Active”.

What about the Activity [25] of the same compound?
Its Activity is “inactive”.

What about the Activity [26] of the same compound?
Its Activity is “inactive”.

And the Activity [27]?
The Activity was “Active”.

What about the Activity [28] of the same compound?
The Activity was “inactive”.

Which Activity [1] does the source give for `Cc1cc(Nc2ncc(Cl)c(Nc3ccccc3S(=O)(=O)C(C)C)n2)c(OC(C)C)cc1C1CCN(CCOCCOCCNC(=O)CNc2cccc3c2C(=O)N(C2CCC(=O)NC2=O)C3=O)CC1` (stereo not drawn) here?
The Activity was “inactive”.

And the Activity [2]?
The Activity was “Active”.

And the Activity [3]?
The Activity was “Active”.

And the Activity [4]?
Its Activity is “Active”.

And the Activity [5]?
The Activity was “inactive”.

What about the Activity [6] of the same compound?
The Activity was “Active”.

And the Activity [7]?
Its Activity is “inactive”.

And the Activity [8]?
Its Activity is “Active”.

And the Activity [9]?
The Activity was “inactive”.

What about the Activity [10] of the same compound?
Its Activity is “inactive”.

And the Activity [11]?
Its Activity is “Active”.

What about the Activity [12] of the same compound?
Its Activity is “Active”.

And the Activity [13]?
The Activity was “inactive”.

And the Activity [14]?
Its Activity is “inactive”.

What about the Activity (Homo sapiens) of the same compound?
The Activity was “inactive”.

And the Activity [15]?
Its Activity is “Active”.

What about the Activity [16] of the same compound?
The Activity was “Active”.

And the Activity [17]?
Its Activity is “Active”.

What about the Activity [18] of the same compound?
The Activity was “Active”.

What about the Activity [19] of the same compound?
Its Activity is “Active”.

What about the Activity [20] of the same compound?
The Activity was “inactive”.

What about the Activity [21] of the same compound?
The Activity was “inactive”.

What about the DC50 [22] of the same compound?
Its DC50 is 50 nM.

And the Activity [23]?
The Activity was “inactive”.

What about the Activity [24] of the same compound?
The Activity was “Active”.

And the Activity [25]?
Its Activity is “inactive”.

What about the Activity [26] of the same compound?
Its Activity is “inactive”.

What about the Activity [27] of the same compound?
The Activity was “Active”.

What about the Activity [28] of the same compound?
Its Activity is “inactive”.
